Measurements taken from ChEMBL document CHEMBL1148174, “Antihyperlipidemic effect of flavonoids from Pterocarpus marsupium” (1993).

Key:
Type in all cases: functional
Rattus norvegicus [1] = experiment: Antihyperlipidemic activity in diet-induced hyperlipidemic rat model assessed as serum VLDLC level at 40 mg/kg, po administered once daily in morning through gastric intubation for 14 days measured after 4 hrs of last dose
In short: (§1)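 Male Charles Foster albino rats (200–250 g) fed a hyperlipidemic diet. Compound suspended in 5% EtOH/saline, given by gastric intubation each morning for 14 days; controls got vehicle. Killed 4 h after the last dose, serum taken by cardiac puncture. TC by Abell method, TG by Gottfried–Rosenberg, HDL-C by kit. LDL-C and VLDL-C by Friedewald calculation. Atherogenic index = (TC−HDL-C)/HDL-C. Mean ± SEM, n=6, t-test.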

Rattus norvegicus [2] = experiment: Antihyperlipidemic activity in diet-induced hyperlipidemic rat model assessed as serum triglyceride level at 40 mg/kg, po administered once daily in morning through gastric intubation for 14 days measured after 4 hrs of last dose; in short: as §1
Rattus norvegicus [3] = experiment: Antihyperlipidemic activity in diet-induced hyperlipidemic rat model assessed as serum HDLC level at 40 mg/kg, po administered once daily in morning through gastric intubation for 14 days measured after 4 hrs of last dose; in short: as §1
Rattus norvegicus [4] = experiment: Antihyperlipidemic activity in diet-induced hyperlipidemic rat model assessed as serum total cholesterol level at 40 mg/kg, po administered once daily in morning through gastric intubation for 14 days measured after 4 hrs of last dose; in short: as §1
Rattus norvegicus [5] = experiment: Antihyperlipidemic activity in diet-induced hyperlipidemic rat model assessed as serum LDLC level at 40 mg/kg, po administered once daily in morning through gastric intubation for 14 days measured after 4 hrs of last dose; in short: as §1
Rattus norvegicus [6] = experiment: Antihyperlipidemic activity in diet-induced hyperlipidemic rat model assessed as ratio of HDLC to serum total cholesterol level at 40 mg/kg, po administered once daily in morning through gastric intubation for 14 days measured after 4 hrs of last dose
Rattus norvegicus [7] = experiment: Antihyperlipidemic activity in diet-induced hyperlipidemic rat model assessed as atherogenic index at 40 mg/kg, po administered once daily in morning through gastric intubation for 14 days measured after 4 hrs of last dose; in short: as §1
Rattus norvegicus [8] = experiment: Antihyperlipidemic activity in Triton-induced hyperlipidemic rat model assessed as serum total lipid level at 75 mg/kg, po administered for 2 days through gastric intubation immediately and 20 hrs after triton challenge measured after 4 hrs of last dose
In short: (§2)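 Male Charles Foster albino rats (200–250 g), fasted 24 h, given Triton 400 mg/kg ip in saline. Compound given orally by gastric intubation right after Triton and again 20 h later. Killed by decapitation 4 h after the second dose. Serum separated and stored at −20°. Total cholesterol by Abell method, triglycerides by Gottfried–Rosenberg, total lipid by Frings–Dunn. Mean ± SEM, n=6, Student's t-test versus control.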

Rattus norvegicus [9] = experiment: Antihyperlipidemic activity in Triton-induced hyperlipidemic rat model assessed as serum triglyceride level at 75 mg/kg, po administered for 2 days through gastric intubation immediately and 20 hrs after triton challenge measured after 4 hrs of last dose; in short: as §2
Rattus norvegicus [10] = experiment: Antihyperlipidemic activity in Triton-induced hyperlipidemic rat model assessed as serum total cholesterol level at 75 mg/kg, po administered for 2 days through gastric intubation immediately and 20 hrs after triton challenge measured after 4 hrs of last dose; in short: as §2

Row | SMILES | Activity (Rattus norvegicus [1]) [mg/dL] | Activity (Rattus norvegicus [2]) [mg/dL] | Activity (Rattus norvegicus [3]) [mg/dL] | Activity (Rattus norvegicus [4]) [mg/dL] | Activity (Rattus norvegicus [5]) [mg/dL] | Ratio (Rattus norvegicus [6]) | AI (Rattus norvegicus [7]) | Activity (Rattus norvegicus [8]) [mg%] | Activity (Rattus norvegicus [9]) [mg%] | Activity (Rattus norvegicus [10]) [mg%]
1 | COc1cc(O)cc2c1C(=O)C(O)(Cc1ccc(O)cc1)O2 (stereo unspecified) [CARPUSIN] | 41.1 | 190 | 32 | 350.6 | 292.8 | 0.09 | – | – | – | –
2 | O=C1C[C@@H](c2ccc(O)cc2)Oc2cc(O)ccc21 [LIQUIRTIGENIN] | 39.6 | 198.1 | 38.01 | 323.2 | 245.7 | 0.11 | 7.5 | 837.3 | 572.9 | 406.7
